Measurements from different studies.
Protocols differ between the studies behind these lines.
Target: ALK tyrosine kinase receptor (ALK, Homo sapiens, UniProt Q9UM73)

| Compound | read-out | action | method | setting | IC50 |
| --- | --- | --- | --- | --- | --- |
| CC(C)(C)n1nc(-c2cnc3cc(OC4CC4)ccc3c2)c(C(N)=O)c1N | cell-free assay | – | – | – | > 10 µM |
| Cc1cc(-c2cc(C#N)ccc2O[C@@H]2C[C@@H]2c2ccc(F)cc2F)n[nH]1 | enzyme activity | inhibitor | TR-FRET | – | 1.3 µM |
| CCn1ncc2c1-c1cnc(N)c(c1)O[C@H](C)c1cc(F)ccc1-c1nn(C)nc1C2 | enzyme activity | inhibitor | radiometric | – | 0.0011 µM |
| O=[N+]([O-])c1cccc(-c2cnc3[nH]c4ccccc4c3c2)c1 | enzyme activity | inhibitor | ELISA | – | > 10 µM |
| Cc1cc(-c2cccc(C#N)c2)n[nH]1 | enzyme activity | inhibitor | TR-FRET | – | 51 µM |
| c1ccc(CCc2ccc3[nH]c4ncc(-c5ccc6c(c5)OCO6)cc4c3c2)cc1 | enzyme activity | inhibitor | ELISA | – | > 10 µM |
| Cc1cc(-c2ccnc(C#N)c2)n[nH]1 | enzyme activity | inhibitor | TR-FRET | – | 130 µM |
| Clc1cnc2[nH]c3ccc(-c4ccc(N5CCOCC5)cn4)cc3c2c1 | enzyme activity | inhibitor | ELISA | – | > 10 µM |
| Cc1cc(-c2cccc(Cl)c2)n[nH]1 | enzyme activity | inhibitor | TR-FRET | – | 66 µM |
| C=CC(=O)Nc1cc(Nc2nccc(Nc3cc(Cl)c(F)cc3C(C)(C)O)n2)c(OC)cc1N1CC[C@@H](N(C)C)C1 | enzyme activity | inhibitor | – | with preincubation | 1.17 µM |
| Cc1cc(Nc2cc(CN3CCOCC3)c3nc(C)c(Cc4ccc(Cl)cc4F)n3n2)n[nH]1 | enzyme activity | inhibitor | TR-FRET | – | 0.138 µM |
| CC(C)(C)n1nc(-c2ccc3nc(OC4CC4)ccc3c2)c(C(N)=O)c1N | cell-free assay | – | – | – | > 10 µM |
| COc1ccc2c(Oc3ccc4c(C(=O)Nc5ccccc5N)cccc4c3)ccnc2c1 | enzyme activity | inhibitor | – | – | > 0.5 µM |
| COc1cccc(Nc2cnc3[nH]c4ccc(CCc5ccccc5)cc4c3c2)c1 | enzyme activity | inhibitor | ELISA | – | > 10 µM |
